Where a SMILES comes first, the peptide text is derived from it. Bridges are numbered along the chain shown (N, C = ends). [ ]: non-standard residue; d: D form. Arg(NO2) = N=C(NCCC[C@H](N)C(=O)O)N[N+](=O)[O-]; Lys(Me3) = C[N+](C)(C)CCCC[C@H](N)C(=O)O; hArg = N=C(N)NCCCC[C@H](N)C(=O)O; tBuAla = CC(C)(C)C[C@H](N)C(=O)O; Cit = NC(=O)NCCC[C@H](N)C(=O)O; hLeu = CC(C)CC[C@H](N)C(=O)O; β3hS = N[C@@H](CO)CC(=O)O; Nle = CCCC[C@H](N)C(=O)O; Orn = NCCC[C@H](N)C(=O)O; Dab = NCC[C@H](N)C(=O)O; Nva = CCC[C@H](N)C(=O)O; Dap = NC[C@H](N)C(=O)O; βAla = NCCC(=O)O

For this experiment, the target named is T1, Disintegrin and metalloproteinase domain-containing protein 8 (Homo sapiens, UniProt P78325).
T1 sequence (P78325 whole entry): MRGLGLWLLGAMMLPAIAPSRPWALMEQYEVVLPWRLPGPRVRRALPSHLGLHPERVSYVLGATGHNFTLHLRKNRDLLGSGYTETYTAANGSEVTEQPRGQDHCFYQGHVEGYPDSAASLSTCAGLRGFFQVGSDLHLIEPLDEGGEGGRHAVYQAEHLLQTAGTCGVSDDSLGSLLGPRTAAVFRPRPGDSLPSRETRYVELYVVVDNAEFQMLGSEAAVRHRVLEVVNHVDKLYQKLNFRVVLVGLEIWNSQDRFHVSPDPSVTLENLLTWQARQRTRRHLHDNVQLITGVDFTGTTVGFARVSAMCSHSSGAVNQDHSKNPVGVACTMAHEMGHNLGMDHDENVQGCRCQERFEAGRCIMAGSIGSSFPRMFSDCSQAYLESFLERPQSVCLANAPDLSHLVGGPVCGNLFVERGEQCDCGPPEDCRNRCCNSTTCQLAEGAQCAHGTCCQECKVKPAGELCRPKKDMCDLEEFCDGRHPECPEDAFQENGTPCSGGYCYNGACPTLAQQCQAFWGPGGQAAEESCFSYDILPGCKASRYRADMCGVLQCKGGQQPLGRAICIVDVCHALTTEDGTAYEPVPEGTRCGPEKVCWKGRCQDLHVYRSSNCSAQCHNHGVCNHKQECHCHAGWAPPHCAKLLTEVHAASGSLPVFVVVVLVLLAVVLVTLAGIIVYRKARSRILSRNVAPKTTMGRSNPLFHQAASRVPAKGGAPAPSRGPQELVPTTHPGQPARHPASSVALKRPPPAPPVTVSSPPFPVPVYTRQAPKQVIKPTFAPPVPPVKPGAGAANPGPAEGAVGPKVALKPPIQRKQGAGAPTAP
The experiment is described as follows: Inhibition of ADAM8 (unknown origin) expressed in African green monkey COS7 cells co-expressing CD23 assessed as inhibition of CD23 shedding after 6 hrs by ELISA. It counts as cell-based, COS-7. Put shortly:
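COS7 cells co-transfected with CD23 and ADAM8 cDNA, seeded at 2 × 10^5 cells/well and exposed to peptide at 10 nM–10 μM for 6 h. Supernatant CD23 measured by sandwich ELISA: biotinylated anti-CD23 monoclonal antibody, 2 h at room temperature, streptavidin–HRP 1 h, TMB substrate, absorbance at 405 nm. Samples in duplicate against 400–12.5 units/mL standards. IC50 derived.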
Turning to `CC(C)C[C@@H]1NC(=O)[C@H](CCCNC(=N)N)NC(=O)[C@H](CCCCN)NC(=O)[C@H](CC(=O)O)NC(=O)[C@H](CCCCN)NC(=O)C[C@@H](C(=O)O)NC1=O` (KDKRLD-OH; lactam N-6), the IC50 turned out to be 420 nM.

In the case of `CC(C)C[C@@H]1NC(=O)[C@H](CCCNC(=N)N)NC(=O)[C@H](CCCCN)NC(=O)[C@H](CC(=O)O)NC(=O)[C@H](CCCCN)NC(=O)[C@H](CO)NC1=O` (cyclo(DKRLSK)), the IC50 was 240 nM.

As for `CC(C)C[C@@H]1NC(=O)[C@H](CCCNC(=N)N)NC(=O)[C@H](CCCCN)NC(=O)[C@H](CC(=O)O)NC(=O)[C@H](CCCCN)NC(=O)C[C@H](CO)NC1=O` (cyclo(DKRL[β3hS]K)), the IC50 was determined as 157 nM.

Regarding `CC(C)C[C@@H]1NC(=O)[C@H](CCCNC(=N)N)NC(=O)[C@H](CCCCN)NC(=O)[C@H](CC(=O)O)NC(=O)[C@H](CCCCN)NC(=O)CCNC1=O` (cyclo(DKRL[βAla]K)), the IC50 came out at 1650 nM.

With `CCCC[C@@H]1NC(=O)[C@H](CCCNC(=N)N)NC(=O)[C@H](CCCCN)NC(=O)[C@H](CC(=O)O)NC(=O)[C@H](CCCCN)NC(=O)CCNC1=O` (cyclo(DKR[Nle][βAla]K)), the IC50 worked out at 378 nM.

On to `CCC[C@@H]1NC(=O)[C@H](CCCNC(=N)N)NC(=O)[C@H](CCCCN)NC(=O)[C@H](CC(=O)O)NC(=O)[C@H](CCCCN)NC(=O)CCNC1=O` (cyclo(DKR[Nva][βAla]K)), for which the IC50 came to 452 nM.

For the compound `CC(C)CC[C@@H]1NC(=O)[C@H](CCCNC(=N)N)NC(=O)[C@H](CCCCN)NC(=O)[C@H](CC(=O)O)NC(=O)[C@H](CCCCN)NC(=O)C[C@H](CO)NC1=O` (cyclo(DKR[hLeu][β3hS]K)), the IC50 was determined as 142 nM.

Regarding `CC(C)CC[C@@H]1NC(=O)[C@H](CCCNC(=N)N)NC(=O)[C@H](CCCCN)NC(=O)[C@H](CC(=O)O)NC(=O)[C@H](CCCCN)NC(=O)CCNC1=O` (cyclo(DKR[hLeu][βAla]K)), the IC50 came to 220 nM.

`CC(C)(C)C[C@@H]1NC(=O)[C@H](CCCNC(=N)N)NC(=O)[C@H](CCCCN)NC(=O)[C@H](CC(=O)O)NC(=O)[C@H](CCCCN)NC(=O)CCNC1=O` (cyclo(DKR[tBuAla][βAla]K)): the IC50 came out at 256 nM.

Turning to `CC(C)C[C@@H]1NC(=O)[C@H](CCCCNC(=N)N)NC(=O)[C@H](CCCCN)NC(=O)[C@H](CC(=O)O)NC(=O)[C@H](CCCCN)NC(=O)C[C@H](CO)NC1=O` (cyclo(DK[hArg]L[β3hS]K)), the IC50 was determined as 368 nM.

Take `CC(C)C[C@@H]1NC(=O)[C@H](CCCNC(=N)N)NC(=O)[C@H](CCN)NC(=O)[C@H](CC(=O)O)NC(=O)[C@H](CCCCN)NC(=O)CCNC1=O` (cyclo(D[Dab]RL[βAla]K)): the IC50 is over 5000 nM.

For the compound `CC(C)C[C@@H]1NC(=O)[C@H](CCCNC(=N)N)NC(=O)[C@H](CN)NC(=O)[C@H](CC(=O)O)NC(=O)[C@H](CCCCN)NC(=O)CCNC1=O` (cyclo(D[Dap]RL[βAla]K)), the IC50 was over 5000 nM.

On to `CC(C)C[C@@H]1NC(=O)[C@H](CCCNC(=N)N)NC(=O)[C@H](CCCC[N+](C)(C)C)NC(=O)[C@H](CC(=O)O)NC(=O)[C@H](CCCCN)NC(=O)CCNC1=O` (cyclo(D[Lys(Me3)]RL[βAla]K)), for which the IC50 is over 10000 nM.

As to `CC(C)C[C@@H]1NC(=O)[C@H](CCCNC(=N)N)NC(=O)[C@H](CCCN)NC(=O)[C@H](CC(=O)O)NC(=O)[C@H](CCCCN)NC(=O)CCNC1=O` (cyclo(D[Orn]RL[βAla]K)), the IC50 is over 5000 nM.

For the compound `CC(C)C[C@@H]1NC(=O)[C@H](CCCNC(=N)N[N+](=O)[O-])NC(=O)[C@H](CCCCN)NC(=O)[C@H](CC(=O)O)NC(=O)[C@H](CCCCN)NC(=O)C[C@H](CO)NC1=O` (cyclo([Arg(NO2)]L[β3hS]KDK)), the IC50 stood at 1240 nM.

Take `CC(C)C[C@@H]1NC(=O)[C@H](CCCNC(=N)N[N+](=O)[O-])NC(=O)[C@H](CCCCN)NC(=O)[C@H](CC(=O)O)NC(=O)[C@H](CCCCN)NC(=O)CCNC1=O` (cyclo([Arg(NO2)]L[βAla]KDK)): the IC50 turned out to be 2350 nM.

Turning to `CC(C)C[C@@H]1NC(=O)[C@H](CCCNC(N)=O)NC(=O)[C@H](CCCCN)NC(=O)[C@H](CC(=O)O)NC(=O)[C@H](CCCCN)NC(=O)C[C@H](CO)NC1=O` (cyclo([Cit]L[β3hS]KDK)), the IC50 was determined as 192 nM.

As for `CC(C)C[C@@H]1NC(=O)[C@H](CCCNC(N)=O)NC(=O)[C@H](CCCCN)NC(=O)[C@H](CC(=O)O)NC(=O)[C@H](CCCCN)NC(=O)CCNC1=O` (cyclo([Cit]L[βAla]KDK)), the IC50 is 890 nM.

The record behind these values is ChEMBL document CHEMBL3826879, “Synthesis and biological evaluation of analogues of the potent ADAM8 inhibitor cyclo(RLsKDK) for the treatment of inflammatory diseases and cancer metastasis” (Bioorg Med Chem, 2016).
